Measured values reported in ChEMBL document CHEMBL1146523, “Antimalarial dihydroisocoumarins produced by Geotrichum sp., an endophytic fungus of Crassocephalum crepidioides” (J Nat Prod, 2003).
In brackets after ≈: the same amount, converted by molar mass. Activity calls are given as the source filed them. The rule behind the calls is not given here.

Experiments:
[1] = test system: Mycobacterium tuberculosis; experiment: Antimycobacterial activity against Mycobacterium tuberculosis H37Ra by microplate alamar blue assay; format: functional
Outline: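 Growth inhibition of M. tuberculosis H37Ra in the Microplate Alamar Blue Assay. MIC read-out, with isoniazid and kanamycin sulfate as standard drugs.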

Candida albicans = experiment: Antifungal activity against Candida albicans; format: functional, organism-based
Outline: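 Candida albicans growth inhibition measured by a colorimetric method. IC50 read-out, with amphotericin B as the standard drug.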

Plasmodium falciparum = experiment: Antimalarial activity against multidrug-resistant Plasmodium falciparum K1; format: functional, organism-based
Outline: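 Multidrug-resistant P. falciparum K1 kept in continuous culture (Trager–Jensen). In vitro activity measured by the microculture radioisotope technique (Desjardins). IC50 read-out, with chloroquine diphosphate as the standard.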

Structure (SMILES)	MIC [1] [µg/mL]	IC50 (Candida albicans) [µg/mL]	IC50 (Plasmodium falciparum) [µg/mL]	further results
C/C=C/CC[C@@H]1Cc2cc(O)c(C/C=C/C)c(O)c2C(=O)O1	50 (≈ 165 µM)	–	–	Activity (Candida albicans): inactive; Activity (Plasmodium falciparum): inactive
C[C@@H]1[C@H](O)[C@@H](C)/C=C/C=C/C=C/C=C/C=C/C=C/C=C/[C@H](O[C@@H]2O[C@H](C)[C@@H](O)[C@H](N)[C@@H]2O)C[C@@H]2O[C@](O)(C[C@@H](O)C[C@@H](O)[C@H](O)CC[C@@H](O)C[C@@H](O)CC(=O)O[C@H]1C)C[C@H](O)[C@H]2C(=O)O [AMPHOTERICIN B]	–	0.01 (≈ 0.0108 µM)	–	–
CCCCC[C@@H]1Cc2cc(O)c(CCCC)c(O)c2C(=O)O1	–	33 (≈ 108 µM)	2.6 (≈ 8.49 µM)	Activity [1]: inactive
NNC(=O)c1ccncc1 [ISONIAZID]	0.05 (≈ 0.365 µM)	–	–	–
NC[C@H]1O[C@H](O[C@H]2[C@H](O)[C@@H](O[C@H]3O[C@H](CO)[C@@H](O)[C@H](N)[C@H]3O)[C@H](N)C[C@@H]2N)[C@H](O)[C@@H](O)[C@@H]1O.O=S(=O)(O)O [KANAMYCIN SULFATE]	2.5	–	–	–
C/C=C/CC[C@@H]1Cc2cc(O)c(CCCC)c(O)c2C(=O)O1	25 (≈ 82.1 µM)	19 (≈ 62.4 µM)	4.7 (≈ 15.4 µM)	–
